Reference: publication PMC6583924 (European journal of medicinal chemistry, 2017)

Assays:
[1] = molecular target: (h)V1a (Homo sapiens, UniProt P37288); assay: In vitro V1a binding assay; conditions: for inhibition at 0.01 µM: read-out: % Binding inhibition (10^−8M); for inhibition at 0.001 µM: read-out: % Binding inhibition (10^−9M); for V1a binding affinity (in words): structure-activity discussion of Tables 1 and 2
Outline: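 [3H]AVP (0.3 nM; KD 0.5 nM) competition binding on human recombinant V1a expressed in CHO cells, 60 min at RT. Nonspecific binding was defined with 1 µM AVP. Test compounds were run at selected concentrations, two independent experiments each in duplicate, with % binding inhibition recorded. IC50 came from a one-site sigmoidal variable-slope fit; Ki was calculated by Cheng–Prusoff.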

[2] = Lipophilicity logD7,4; assay type: physicochemical; conditions: pH 7.4
[3] = molecular target: V2; conditions: read-out: Ki V2; cited from earlier work
[4] = test system: CD-1 mouse brain; assay: Effect of anesthetics on radiotracer brain uptake in CD-1 mice; assay type: in vivo; conditions: anesthetic ip 80 mg/kg, 30 min prior the radiotracer; 30 min after radiotracer

Chain of (h)V1a (P37288 whole entry): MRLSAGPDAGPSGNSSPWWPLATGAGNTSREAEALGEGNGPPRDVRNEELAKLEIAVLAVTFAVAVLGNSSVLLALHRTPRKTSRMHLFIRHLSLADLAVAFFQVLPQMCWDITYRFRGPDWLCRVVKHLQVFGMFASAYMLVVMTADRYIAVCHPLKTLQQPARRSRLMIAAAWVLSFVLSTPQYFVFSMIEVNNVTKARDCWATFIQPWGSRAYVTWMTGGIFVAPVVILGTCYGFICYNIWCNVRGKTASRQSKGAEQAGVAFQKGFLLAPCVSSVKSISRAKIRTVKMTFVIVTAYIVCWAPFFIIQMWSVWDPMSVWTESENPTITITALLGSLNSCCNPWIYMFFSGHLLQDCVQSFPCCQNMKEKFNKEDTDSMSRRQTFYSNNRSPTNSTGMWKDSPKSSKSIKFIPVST

Row | SMILES | inhibition at 0.01 µM [1] [%] | inhibition at 0.001 µM [1] [%] | V1a binding affinity (in words) [1] | logD [2] | Ki [1] [nM] | Ki [3] [nM] | Effect on radiotracer brain uptake [4]
1 | CC1(C)CC2CC(C)(CN2C(=O)c2ccc(-c3c[nH]c4ccccc34)cc2F)C1 (centres unmarked) [6b, (2-Fluoro-4-(1H-Indol-3-yl)phenyl)(1,3,3-trimethyl-6-aza-bicyclo[3.2.1]octan-6-yl)methanone] | 77.1 | 33.4 | lower binding affinity compared to the lead 1 | 4.8 |  |  | 
2 | CC1(C)CC2CC(C)(CN2C(=O)c2ccc(-c3c[nH]c4ccccc34)c(OCCF)c2)C1 (centres unmarked) [6c, (3-(2fluoroethoxy)-4-(1H-indol-3-yl)phenyl)(1,3,3-trimethyl-6-aza-bicyclo[3.2.1]octan-6yl)methanone] | 92.6 | 45.1 | high binding affinity | 4.9 |  |  | 
3 | COc1cc(C(=O)N2CC3(C)CC2CC(C)(C)C3)ccc1-c1ccc(F)nc1 (centres unmarked) [8a, (4-(6Fluoropyridin-3-yl)-3-methoxyphenyl)(1,3,3-trimethyl-6-aza-bicyclo[3.2.1]octan-6yl)methanone] | 33.9 | 2.9 | lower binding affinity compared to the lead 1 | 3.9 |  |  | 
4 | COc1cc(C(=O)N2CC3(C)CC2CC(C)(C)C3)ccc1-c1cccnc1F (centres unmarked) [8b, (4-(2Fluoropyridin-3-yl)-3-methoxyphenyl)(1,3,3-trimethyl-6-aza-bicyclo[3.2.1]octan-6yl)methanone] | 16 | 9.7 | lower binding affinity compared to the lead 1 | 4 |  |  | 
5 | COc1cc(C(=O)N2CC3(C)CC2CC(C)(C)C3)ccc1-c1cn(C)c2ccccc12 (centres unmarked) [8c, (3Methoxy-4-(1-methyl-1H-indol-3-yl)phenyl)(1,3,3-trimethyl-6-aza-bicyclo[3.2.1]octan-6yl)methanone] | 18.7 | 1.8 | decrease in binding affinity | 6 |  |  | 
6 | COc1cc(C(=O)N2CC3(C)CC2CC(C)(C)C3)ccc1-c1c[nH]c2ncccc12 (centres unmarked) [8d, (3Methoxy-4-(1H-pyrrolo[2,3-b]pyridin-3-yl)phenyl)(1,3,3-trimethyl-6-aza-bicyclo[3.2.1]octan-6yl)methanone] | 28.7 | 4.4 |  | 2.9 |  |  | 
7 | COc1cc(C(=O)N2CC3(C)CC2CC(C)(C)C3)ccc1-c1c[nH]c2cnccc12 (centres unmarked) [8e, (3Methoxy-4-(1H-pyrrolo[2,3-c]pyridin-3-yl)phenyl)(1,3,3-trimethyl-6-aza-bicyclo[3.2.1]octan-6yl)methanone] | 44.2 | -4.7 |  | 3.5 |  |  | 
8 | COc1cc(C(=O)N2CC3(C)CC2CC(C)(C)C3)ccc1-c1c[nH]c2ccncc12 (centres unmarked) [8f, (3Methoxy-4-(1H-pyrrolo[3,2-c]pyridin-3-yl)phenyl)(1,3,3-trimethyl-6-aza-bicyclo[3.2.1]octan-6yl)methanone] | 39.5 | 5.2 |  | 2.8 |  |  | 
9 | Cc1ccccc1-c1ccc(C(=O)N2CC3(C)CC2CC(C)(C)C3)cc1 (centres unmarked) [8g, (2’-Methylbiphenyl-4-yl)(1,3,3-trimethyl-6-aza-bicyclo[3.2.1]octan-6-yl)methanone] | 84.3 | 23.7 | good binding affinity | 5 |  |  | 
10 | Cc1cnccc1-c1ccc(C(=O)N2CC3(C)CC2CC(C)(C)C3)cc1 (centres unmarked) [8h, (4-(3-Methylpyridin-4-yl)phenyl)(1,3,3-trimethyl-6-aza-bicyclo[3.2.1]octan-6-yl)methanone] | 28.9 | 10.5 |  | 4.4 |  |  | 
11 | Cc1ccncc1-c1ccc(C(=O)N2CC3(C)CC2CC(C)(C)C3)cc1 (centres unmarked) [8i, (4-(4-Methylpyridin-3-yl)phenyl)(1,3,3-trimethyl-6-aza-bicyclo[3.2.1]octan-6-yl)methanone] | 43.9 | 12.8 |  | 4.4 |  |  | 
12 | Cc1ncccc1-c1ccc(C(=O)N2CC3(C)CC2CC(C)(C)C3)cc1 (centres unmarked) [8j, (4-(2-Methylpyridin-3-yl)phenyl)(1,3,3-trimethyl-6-aza-bicyclo[3.2.1]octan-6-yl)methanone] | 18.2 | -6.6 |  | 4.4 |  |  | 
13 | Cc1ccccc1-c1ccc(C(=O)N2CC3(C)CC2CC(C)(C)C3)c(F)c1 (centres unmarked) [8k, (3-Fluoro-6’-methylbiphenyl-4-yl)(1,3,3-trimethyl-6-aza-bicyclo[3.2.1]octan-6-yl)methanone] | 81.2 | 22.8 | good binding affinity | 5.8 |  |  | 
14 | Cc1ccncc1-c1ccc(C(=O)N2CC3(C)CC2CC(C)(C)C3)c(F)c1 (centres unmarked) [8l, (2Fluoro-4-(4-methylpyridin-3-yl)phenyl)(1,3,3-trimethyl-6-aza-bicyclo[3.2.1]octan-6yl)methanone] | 19.8 | 2.4 | poor V1a binding affinity | 4.5 |  |  | 
15 | COc1cc(C(=O)N2CCN(C)CC2)ccc1-c1c[nH]c2ccccc12 [13a, (4-(1H-Indol-3-yl)-3-methoxyphenyl)(4-methylpiperazin-1-yl)methanone] | 4.7 | 15.7 |  | 0.7 |  |  | 
16 | COc1cc(C(=O)N2CCC(F)(F)CC2)ccc1-c1c[nH]c2ccccc12 [13b, (4-(1H-Indol-3-yl)-3-methoxyphenyl)(4,4-difluoropiperidin-1-yl)methanone] | 9 | 13.7 |  | 1.6 |  |  | 
17 | COc1cc(C(=O)N2CCCN(C)CC2)ccc1-c1c[nH]c2ccccc12 [13c, (4-(1H-Indol-3-yl)-3-methoxyphenyl)(4-methyl-1,4-diazepan-1-yl)methanone] | 6.2 | 5.7 |  | 0.2 |  |  | 
18 | COc1cc(C(=O)NC23CC4CC(CC(C4)C2)C3)ccc1-c1c[nH]c2ccccc12 [13d, N-Adamantan-1-yl-4-(1H-indol-3-yl)-3-methoxybenzamide] | 4.8 | 7.4 |  | 5.8 |  |  | 
19 | COc1cc(C(=O)Nc2ccc(F)cc2)ccc1-c1c[nH]c2ccccc12 [13e, N-(4-Fluorophenyl)-4-(1H-indol-3-yl)-3-methoxybenzamide] | 4.6 | 5 |  | 3.2 |  |  | 
20 | COc1cc(C(=O)N2C[C@]3(C)C[C@H]2CC(C)(C)C3)ccc1-c1c[nH]c2ccccc12 [(1S,5R)-1, (4-(1Hindol-3-yl)-3-methoxyphenyl)((1S,5R)-1,3,3-trimethyl-6-azabicyclo[3.2.1]octan-6-yl)methanone] | 87.9 | 51.4 |  | 4.7 | 0.66 | 600 | 
21 | CNC1(c2ccccc2Cl)CCCCC1=O (centres unmarked) [Ketamine] |  |  |  |  |  |  | did not significantly change
